Source: PubChem
OX1R antag-1: blocks the human orexin 1 receptor; inhibition, % at 6.6 µM; OX1R-expressing cells, FRET antagonist read-out; O43613; AID 485270; 330,000 compounds, 1.8% hits; in the data active = inhibition mostly above about 38%, no sharp cut-off; inactive = mostly below about 40%;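 also: 0% = agonist challenge alone and 100% = reference antagonist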
Target sequence (O43613 whole entry, looked up): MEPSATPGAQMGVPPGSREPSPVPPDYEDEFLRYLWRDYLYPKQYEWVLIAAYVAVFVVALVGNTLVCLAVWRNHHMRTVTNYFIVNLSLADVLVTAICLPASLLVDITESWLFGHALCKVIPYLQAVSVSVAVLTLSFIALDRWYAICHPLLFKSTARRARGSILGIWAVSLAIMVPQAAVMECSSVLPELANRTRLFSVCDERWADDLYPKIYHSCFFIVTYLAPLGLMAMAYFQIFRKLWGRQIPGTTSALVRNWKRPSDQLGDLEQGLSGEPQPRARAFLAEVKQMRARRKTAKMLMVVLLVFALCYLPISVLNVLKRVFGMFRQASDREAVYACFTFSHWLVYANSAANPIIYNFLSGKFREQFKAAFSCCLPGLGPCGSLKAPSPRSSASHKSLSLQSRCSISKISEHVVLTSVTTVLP
CHO parental Ca: counter-screen: ATP calcium response change in parental CHO cells. inhibition, % at 5.6 µM. parental CHO-K1, ATP-induced calcium, Fluo-8 fluorescence. 330,000 compounds, 0.63% hits. AID 463079;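 active = inhibition above that plate's mean sample inhibition plus 3 SD, cut at about 26% in these data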;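 also: 0% = ATP-challenged DMSO wells and 100% = DMSO wells without ATP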
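Assay system: untransfected parental CHO cell line. Also added: ATP agonist challenge. Dosing: one dose, 5.6 µM nominal. Measured by: Fluo-8 fluorescence. Read-out: % inhibition. Benchmarks: ATP wells versus no-ATP DMSO wells. Repeats: no replicates.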
GPR7 antag: antagonists of human GPR7 (neuropeptides B/W receptor 1) | GPR7-expressing cells, fluorescence antagonist assay | inhibition, % at 4.4 µM | 290,000 compounds, 1.1% hits; in the data active = inhibition above about 16%, passing the limit was not always enough;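 also: cells stimulated with the agonist NPW; 0% = agonist with vehicle and 100% = vehicle without agonist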
GalR3 antagonist: blocks the human galanin receptor 3 | O60755 | HEK293 GalR3-CNG cAMP membrane potential fluorescence; galR3 body fused to GalR1 C-terminus | inhibition, % at 3 µM | 360,000 compounds, 0.44% hits;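 active = inhibition above the screen-wide average plus 3 SD, cut at about 13% in these data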;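 also: forskolin and galanin both at EC90 stimulate the cells; cAMP rise reported by CNG channel membrane potential dye signal; 0% = forskolin plus galanin with DMSO and 100% = forskolin alone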
OX1R antag-2: antagonists of human orexin 1 receptor | O43613 | CHO/OX1R cells, Fluo-8 calcium fluorescence, orexin A | inhibition, % at 5 µM | 330,000 compounds, 0.43% hits | AID 434989;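 active = inhibition above its plate's threshold, mean inhibition of all tested compounds on the plate plus 3 SD, cut at about 37% in these data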;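 also: 0% = orexin A challenge wells and 100% = SB-334867-A antagonist wells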
Numbers without * were called inactive; · = no result shown. In the library only some 3.1% were active in any assay of this set; here they are far more common.

SMILES	OX1R antag-1	CHO parental Ca	GPR7 antag	GalR3 antagonist	OX1R antag-2
CC(OC(=O)CSCC(=O)Nc1ccc(Cl)cc1)C(=O)N(C)Cc1ccccc1 (stereo not drawn)	·	·	·	-6	·
Cc1ccccc1Cc1ccc(Cl)nn1	6	-18	-4	1	-17
CCCCn1c(N)c(N(C)C(=O)c2ccccc2Oc2ccccc2)c(=O)[nH]c1=O	5	-16	·	1	-28
CC(=O)NCc1ccc(-c2csc(-c3cccs3)n2)cc1	63*	-9	1	-10	-14
C/C(=N\NC(=O)c1nnn(-c2nonc2N)c1CN(C)c1ccccc1)c1cccc(O)c1	49*	-10	-10	2	9
Cc1ccc(-c2csc(NC(=O)c3c(C)noc3C)n2)cc1C	32*	2	·	-9	24
O=C(c1ccco1)N1CCN(C(=S)NCc2ccc(F)cc2)CC1	24	-6	-6	-2	-9
COc1ccc2ccccc2c1/C=N/NC(=O)c1nnn(-c2nonc2N)c1C(C)C	60*	12	6	-11	27
CC(=O)c1c(C)[nH]c(C(=O)OCC(=O)Nc2ccc(Cl)cc2[N+](=O)[O-])c1C	57	12	-6	71*	8
CCc1cccc(C)c1NC(=O)CN(C)Cc1ccc(Br)cc1	21	40*	3	-7	9
COC(=O)C1=C(C)N(C)C(=NCc2cccc(C(F)(F)F)c2)NC1c1ccccc1C(F)(F)F (stereo not drawn)	·	·	·	-6	·
Cc1ccccc1Nc1c(-c2ccc(N3CCOCC3)cc2)nc2cnccn12	7	5	-16	3	-21
O=C(N/N=C\c1c(O)ccc2ccccc12)c1cncc(Br)c1	73*	67*	29	-3	63*
O=C(N/N=C/c1ccc2ncccc2c1)c1cc(-c2cccs2)nc2ccccc12	62*	-18	3	1	19
O=C(O)CCCNc1cc(N2CCN(C(=O)c3ccco3)CC2)c2noc3c2c1C(=O)c1ccccc1-3	58*	-16	-14	-8	-20
C(#Cc1ccccc1)C[N+]1(CC#Cc2ccccc2)CCCCC1	15	6	-4	0	-8
Cc1ccc(CNC(=O)c2ccc3nc4[nH]c5ccccc5c4nc3c2)cc1	·	·	1	1	·
Cc1cc(C)cc(NC(=S)N2CCC(C(=O)c3ccc(F)cc3)CC2)c1	·	·	·	-7	·
CCOC(=O)N1CCN(C(=O)C[C@@H]2C[C@@]3(C(=O)OC)CCCCC=C3N(Cc3ccccc3)C2=O)CC1	·	·	·	-4	·
CN(C)CCNC(=O)c1cc2c(s1)-c1ccccc1OC2	21	-11	12	-1	-4
CC(C)CCNC(=O)C1CC(c2ccc(C(F)(F)F)cc2)=NO1 (stereo not drawn)	53	52*	·	1	-4
CCOc1ccc(NC(=O)CN2C(=O)c3cccc4cccc2c34)cc1	·	·	·	-6	·
N#CCc1nc(CSc2nc3ccccc3s2)cs1	7	-7	16*	0	4
COc1cc(C2Nc3ccc4ncccc4c3C3=C2C(=O)CC(C)(C)C3)cc(OC)c1O (stereo not drawn)	20	-14	-7	-7	-14
CN(C)C(CNC(=O)c1ccc2c(c1)S(=O)(=O)c1ccccc1C2=O)c1ccco1 (stereo not drawn)	74*	-18	-5	-4	-26
SMILES	OX1R antag-1	CHO parental Ca	GPR7 antag	GalR3 antagonist	OX1R antag-2
COc1ccc(C2=Nc3ccccc3N(C(=O)c3ccc4c(c3)OCO4)C2C(=O)Nc2c(C)cccc2C)cc1 (stereo not drawn)	·	·	·	-2	·
COc1ccc(-c2ccc3nnc(SCC(N)=O)n3n2)cc1	54	-7	-1	-4	5
O=S(=O)(CS(=O)(=O)c1ccc(Br)cc1)c1ccc(Br)cc1	·	·	·	-7	·
Cc1ccc(F)c(CNC(=O)C2(C)CCCN2C(=O)C(C)C)c1F (stereo not drawn)	·	·	·	7	·
CN(C)c1ccc(NC(=O)c2ccc3nsnc3c2)cc1	32	-5	-4	-2	16
O=C(NCCC1=CCCCC1)c1ccc([N+](=O)[O-])cc1	32	-13	0	-3	-17
Cc1nn2c(NCCCN(C)C)c3c(nc2c1-c1ccccc1)CCC3	10	-16	0	-6	-36
CCOC(=O)C1=CCN(S(=O)(=O)c2cccc(Cl)c2)C1c1ccc(F)cc1 (stereo not drawn)	·	·	·	-8	·
O=C(N/N=C/c1ccc(Cl)cc1Cl)c1ccc2nc[nH]c2c1	35*	-8	-9	0	-26
COC(=O)c1cc(NC(=O)/C=C/c2ccc3c(c2)OCO3)cc(C(=O)OC)c1	22	-13	-6	2	-11
O=C(O)c1cccc2c1C(=O)c1ccc(Cl)cc1S2(=O)=O	39*	-6	·	2	0
CC1(C)CC(=O)C=C(C2CC2)C1=O	·	·	·	-4	·
COC(=O)c1cc(C(=O)NNC(=O)c2ccc3c(c2)OCO3)cc([N+](=O)[O-])c1	54*	-11	·	-5	-22
O=[N+]([O-])c1ccc(N2CCOCC2)nc1	18	-5	-6	-3	1
CNC(=O)COC(=O)c1ccc2c(c1)S(=O)(=O)c1ccccc1C2=O	74*	-12	-11	-2	-8
CNC(=O)c1ccsc1NC(=O)C1CCCN1S(=O)(=O)c1cccs1 (stereo not drawn)	4	-13	·	-4	-22
COc1ccc(-c2c(=O)n(OC)c3ccccc3[n+]2[O-])cc1OC	44*	-7	-7	-6	-17
Nc1ccc(CNC(=O)c2cc3cc(Cl)ccc3nc2N)cc1	·	·	·	-3	·
Cc1ccc(NC(=O)CCn2c(=S)oc3ccccc32)cc1	9	-10	-14	-4	-12
COc1ccc(C)cc1NC(=O)c1ccccc1NS(=O)(=O)c1cccc2cccnc12	70*	-12	-3	-10	15
CCOC(=O)/C=C/C(=O)Nc1ccc(Oc2ccccc2)cc1	10	44*	20	-1	33
O=C(O)c1cccc(NC(=O)c2ccc3c(c2)C(=O)N(CC2CCCO2)C3=O)c1 (stereo not drawn)	56*	4	0	-3	-2
COC(=O)C1=C(C)N(Cc2ccccc2)C(=NCc2ccccc2)N[C@H]1c1ccccc1	15	3	·	-6	35
COc1ccc(OC)c(NC(=O)c2ccc(-c3csc(C)n3)cc2)c1	51*	-25	-15	-6	17
CCOC(=O)c1c(NC(=S)Nc2ccccc2)sc(C)c1C	38*	2	-5	-4	-37
COc1cccc(-c2csc(NC(=O)Nc3ccccc3)n2)c1	74*	32*	4	-3	45*
CN(Cc1ccccc1)C(=O)CSc1nc2ccccc2c(=O)n1Cc1ccco1	34*	-24	-12	-9	14
